Measured values from different studies.
≈ marks a conversion by molar mass, not a printed value.
Organism: Staphylococcus epidermidis
Effect on: microbial growth

| SMILES | technique | strain | setting | quantity | value |
| --- | --- | --- | --- | --- | --- |
| Cc1c2c(nn1C)CSCc1cc(n(C)n1)CSc1cc(c3ccccc3c1)OCCCc1c(C(=O)O)n(C)c3c-2c(Cl)ccc13 | broth dilution |  | clinical isolate | MIC50 | 12.5 µM |
| Cc1ccc2[nH]nc(-c3nnc(Nc4ccc(Cl)c(Cl)c4)s3)c2c1 |  | ATCC12228 |  | MIC | 187 µg/mL (≈ 498 µM) |
| CN[C@H](CC(C)C)C(=O)N[C@H]1C(=O)N[C@@H](CC(N)=O)C(=O)N[C@H]2C(=O)N[C@H]3C(=O)N[C@H](C(=O)N[C@H](C(=O)O)c4cc(O)cc(O)c4-c4cc3ccc4O)[C@H](O)c3ccc(c(Cl)c3)Oc3cc2cc(c3O[C@@H]2O[C@H](CO)[C@@H](O)[C@H](O)[C@H]2O[C@H]2C[C@](C)(N)[C@H](O)[C@H](C)O2)Oc2ccc(cc2Cl)[C@H]1O |  |  | clinical isolate | MIC | 0.78 µg/mL (≈ 0.538 µM) |
| C=C[C@]1(C)C[C@@H](OC(=O)CS[C@@H]2C[C@H]3CC[C@@H](C2)N3C)[C@]2(C)[C@H](C)CC[C@]3(CCC(=O)[C@H]32)[C@@H](C)[C@@H]1O |  |  | clinical isolate | MIC90 | 0.0625 µg/mL (≈ 0.121 µM) |
| CNC(C)C1CCC(N)C(OC2C(N)CC(N)C(OC3OCC(C)(O)C(NC)C3O)C2O)O1 (stereo not shown) | broth dilution |  |  | MIC | 1 µg/mL (≈ 2.09 µM) |
| CN[C@H](CC(C)C)C(=O)N[C@H]1C(=O)N[C@@H](CC(N)=O)C(=O)N[C@H]2C(=O)N[C@H]3C(=O)N[C@H](C(=O)N[C@H](C(=O)O)c4cc(O)cc(O)c4-c4cc3ccc4O)[C@H](O)c3ccc(c(Cl)c3)Oc3cc2cc(c3O[C@@H]2O[C@H](CO)[C@@H](O)[C@H](O)[C@H]2O[C@H]2C[C@](C)(N)[C@H](O)[C@H](C)O2)Oc2ccc(cc2Cl)[C@H]1O | broth dilution |  | clinical isolate | MIC50 | 1 µg/mL |
| Cc1ccc2[nH]nc(-c3nnc(Nc4ccc(F)cc4Cl)s3)c2c1 |  | ATCC12228 |  | MIC | 118 µg/mL (≈ 328 µM) |
| CCn1cc(C(=O)O)c(=O)c2cc(F)c(N3CCNCC3)cc21 |  |  | clinical isolate | MIC | 0.2 µg/mL (≈ 0.626 µM) |
| Cc1ccc2[nH]nc(-c3nnc(Nc4ccc(C)c(C)c4)s3)c2c1 |  | ATCC12228 |  | MIC | 172 µg/mL (≈ 512 µM) |
| CC[C@H]1OC(=O)[C@H](C)[C@@H](O[C@H]2C[C@@](C)(OC)[C@@H](O)[C@H](C)O2)[C@H](C)[C@@H](O[C@@H]2O[C@H](C)C[C@H](N(C)C)[C@H]2O)[C@](C)(O)C[C@@H](C)/C(=N\OCOCCOC)[C@H](C)[C@@H](O)[C@]1(C)O |  | MRSE | clinical isolate | MIC90 | > 128 µg/mL |
